Results gathered from unrelated publications.
pEC50: −log10 of the molar value.
Read-out: cell growth or viability

SMILES	cell line	test	setting	measurement	value
CNc1ncc2c(/C=C/C(=O)N3CCC(OC)CC3)nn(C(C)C)c2n1	OE33	resazurin	5 days	pEC50	4.88
O=C(Nc1ccc(Oc2nnc(-c3ccc(Cl)cc3)c3ccccc23)cc1)c1cccc([N+](=O)[O-])c1	HepG2	MTT	5 µM	cell death	94.8%
C=CC(=O)NC1CCN(c2ncc3ncnc(Nc4ccc(Oc5ccc6c(c5)ncn6C)c(C)c4)c3n2)CC1	NCI-H292	–	–	pEC50	7.08
CC(=O)Nc1ccc(Oc2nnc(-c3ccc(Cl)cc3)c3ccccc23)cc1	HepG2	MTT	0.625 µM	cell death	88.3%
CNc1ncc2c(/C=C/C(=O)N3CCC(OC)CC3)nn(Cc3ccc(C(F)(F)F)cc3)c2n1	OE33	resazurin	5 days	pEC50	5.88
CC(C)(C)c1cnc(CSc2cnc(NC(=O)C3CCN(C(=O)COCCOCCSc4cccc5c4C(=O)N(C4CCC(=O)NC4=O)C5=O)CC3)s2)o1 (stereo not shown)	HH	CCK-8	50 nM	viability	97.9%
CC(=NNC(N)=S)c1ccc(Nc2nnc(-c3ccc(Cl)cc3)c3ccccc23)cc1	HepG2	MTT	10 µM, 24 h	viability	7.32%
CNc1ncc2c(/C=C/C(=O)N3CCC(OC)CC3)nn(CC3OCCO3)c2n1	OE33	resazurin	5 days	pEC50	< 4.52
CC(C)(C)c1cnc(CSc2cnc(NC(=O)C3CCN(CCCCSc4cccc5c4C(=O)N(C4CCC(=O)NC4=O)C5=O)CC3)s2)o1 (stereo not shown)	HH	CCK-8	0.15 µM	viability	36.9%
CNc1ncc2c(/C=C/C(=O)N3CCC(OC)CC3)nn(Cc3ccccc3)c2n1	OE33	resazurin	5 days	pEC50	5.13
CC(=NNC(=O)c1cccnc1)c1ccc(Nc2nnc(-c3ccc(Cl)cc3)c3ccccc23)cc1	HepG2	MTT	2.5 µM, 24 h	viability	6.93%
CC(C)(C)c1cnc(CSc2cnc(NC(=O)C3CCN(CCCCCCCCSc4cccc5c4CN(C4CCC(=O)NC4=O)C5=O)CC3)s2)o1 (stereo not shown)	HH	CCK-8	1 nM	viability	97.4%
CNc1ncc2c(/C=C/C(=O)N3CCC(c4ccccc4)CC3)nn(CC3CCCC3)c2n1	OE33	resazurin	5 days	pEC50	< 4.52
CC(C)(C)c1cnc(CSc2cnc(NC(=O)C3CCN(CCCCCCCCSc4cccc5c4C(=O)N(C4CCC(=O)NC4=O)C5=O)CC3)s2)o1 (stereo not shown)	HH	CCK-8	0.25 µM	viability	0%
O=C(Nc1ccc(Oc2nnc(-c3ccc(Cl)cc3)c3ccccc23)cc1)c1ccccc1	HepG2	MTT	0.156 µM	cell death	45.6%
CNc1ncc2c(/C=C/C(=O)N3CCC(N(C)C)CC3)nn(CC3CCCC3)c2n1	OE33	resazurin	5 days	pEC50	4.83
CCOC(=O)c1nn(-c2cccc(Cl)c2)/c(=N/N=C(\C)c2ccc(NC(=O)c3ccccc3)cc2)s1	HepG2	MTT	0.625 µM	viability	3.18%
S=C(Nc1ccccc1)Nc1ccc(Oc2nnc(-c3ccc(Cl)cc3)c3ccccc23)cc1	HepG2	MTT	1.25 µM, 24 h	viability	57.1%
CC(C)(C)c1cnc(CSc2cnc(NC(=O)C3CCN(C(=O)CCCSc4cccc5c4C(=O)N(C4CCC(=O)NC4=O)C5=O)CC3)s2)o1 (stereo not shown)	HH	CCK-8	0.2 µM	viability	96.7%
